Measured values taken from ChEMBL document CHEMBL3244402, “Branched-chain analogues of luteinizing hormone-releasing hormone” (1978).
The source made the active and inactive calls. No cut-off for these calls is given here. Square brackets hold non-standard residues; d marks the D form. Peptide text beside a SMILES is read from it. pGlu = O=C1CC[C@@H](C(=O)O)N1

Key:
Rattus norvegicus [1] = assay: In vivo activation of LH-RH receptor in immature rat assessed as release of luteinizing hormone in serum at 50 ng, sc measured over 4 hrs by double antibody radioimmunoassay; format: functional, organism-based
Procedure, shortened: (§1)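 Immature male rats were injected sc with agonist, LH-RH or saline and followed over 0.25–4 h, with blood sampled at intervals. Serum LH was measured by double antibody radioimmunoassay and FSH by radioimmunoassay, against NIH-LH-S17 and NIAMD-rat-FSH-RP1 standards.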

Rattus norvegicus [2] = assay: In vivo activation of LH-RH receptor in immature rat assessed as release of follicle-stimulating hormone in serum at 50 ng, sc measured over 4 hrs by radioimmunoassay; format: functional, organism-based; procedure, shortened: as §1
Rattus norvegicus [3] = assay: In vivo activation of LH-RH receptor in immature rat assessed as release of follicle-stimulating hormone relative to control; format: functional; procedure, shortened: as §1
Rattus norvegicus [4] = assay: In vivo activation of LH-RH receptor in immature rat assessed as release of luteinizing hormone relative to control; format: functional; procedure, shortened: as §1
Rattus norvegicus [5] = assay: In vivo inhibition of LH-RH receptor in immature rat assessed as inhibition of LH-RH-stimulated luteinizing hormone release in serum at 300 ug, sc administered 1 hr prior to LH-RH addition measured after 30 mins relative to vehicle-treated control; format: functional
Procedure, shortened: (§2)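 Immature male rats received 300 μg peptide sc in 20% propylene glycol-saline, or vehicle alone. Synthetic LH-RH (200 ng) or saline was injected at the same time or later, over a 4-h period. Blood was taken 30 min after LH-RH. Serum LH and FSH were measured by radioimmunoassay (double antibody for LH), and percent inhibition of serum gonadotropin was calculated.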

Rattus norvegicus [6] = assay: In vivo inhibition of LH-RH receptor in immature rat assessed as inhibition of LH-RH-stimulated luteinizing hormone release in serum at 300 ug, sc administered 4 hrs prior to LH-RH addition measured after 30 mins relative to vehicle-treated control; format: functional; procedure, shortened: as §2
Rattus norvegicus [7] = assay: In vivo inhibition of LH-RH receptor in immature rat assessed as inhibition of LH-RH-stimulated follicle-stimulating hormone release in serum at 300 ug, sc administered 1 hr prior to LH-RH addition measured after 30 mins relative to vehicle-treated control; format: functional; procedure, shortened: as §2
Rattus norvegicus [8] = assay: In vivo inhibition of LH-RH receptor in immature rat assessed as inhibition of LH-RH-stimulated follicle-stimulating hormone release in serum at 300 ug, sc administered 4 hrs prior to LH-RH addition measured after 30 mins relative to vehicle-treated control; format: functional; procedure, shortened: as §2
Rattus norvegicus [9] = assay: Antiovulatory activity in Sprague-Dawley rat at 1.5 mg, sc administered at 12 pm on proestrous day relative to vehicle-treated control; format: functional
Procedure, shortened: (§3)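 Adult female SD rats (~200 g), 14 h light/10 h dark, with vaginal smears checked daily from 14 days after arrival. Only rats with at least two successive regular 4-day cycles were used. Peptide was given sc in propylene glycol-saline on the proestrous afternoon. Rats were killed the next day and oviducts inspected for ova. Read-out was % inhibition of ovulation and ova count (±SE) in ovulating rats.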

Rattus norvegicus [10] = assay: Antiovulatory activity in Sprague-Dawley rat at 1 mg, sc administered at 12 pm on proestrous day relative to vehicle-treated control; format: functional; procedure, shortened: as §3
Rattus norvegicus [11] = assay: Antiovulatory activity in Sprague-Dawley rat at 1.5 mg, sc administered at 9 am on proestrous day relative to vehicle-treated control; format: functional
Rattus norvegicus [12] = assay: In vivo inhibition of LH-RH receptor in immature rat assessed as inhibition of LH-RH-stimulated luteinizing hormone release in serum at 300 ug, sc administered 0.5 hrs prior to LH-RH addition measured after 30 mins relative to vehicle-treated control; format: functional; procedure, shortened: as §2
Rattus norvegicus [13] = assay: In vivo inhibition of LH-RH receptor in immature rat assessed as inhibition of LH-RH-stimulated luteinizing hormone release in serum at 300 ug, sc administered 2 hrs prior to LH-RH addition measured after 30 mins relative to vehicle-treated control; format: functional; procedure, shortened: as §2

Compound | inhibition (INH) (Rattus norvegicus [5]) | inhibition (INH) (Rattus norvegicus [6]) | inhibition (INH) (Rattus norvegicus [7]) | inhibition (INH) (Rattus norvegicus [8]) | inhibition (INH) (Rattus norvegicus [10]) | other results
CC(C)C[C@H](NC(=O)CNC(=O)[C@H](Cc1ccc(O)cc1)NC(=O)[C@H](CO)NC(=O)[C@H](Cc1c[nH]c2ccccc12)NC(=O)[C@H](Cc1cnc[nH]1)NC(=O)[C@@H]1CCC(=O)N1)C(=O)N[C@@H](CCCNC(=N)N)C(=O)N1CCC[C@H]1C(=O)NCC(N)=O |  |  |  |  |  | Activity (Rattus norvegicus [1]): Active; Activity (Rattus norvegicus [2]): Active
CC(C)C[C@H](NC(=O)[C@@H](CCCCN)NC(=O)[C@H](Cc1ccc(O)cc1)NC(=O)[C@H](CO)NC(=O)[C@H](Cc1c[nH]c2ccccc12)NC(=O)[C@H](Cc1cnc[nH]1)NC(=O)[C@@H]1CCC(=O)N1)C(=O)N[C@@H](CCCNC(=N)N)C(=O)N1CCC[C@H]1C(=O)NCC(N)=O |  |  |  |  |  | Activity (Rattus norvegicus [3]): 300%; Activity (Rattus norvegicus [4]): 300%
CC(=O)Oc1ccccc1C(=O)NCCCC[C@@H](NC(=O)[C@H](Cc1ccc(O)cc1)NC(=O)[C@H](CO)NC(=O)[C@@H](Cc1c[nH]c2ccccc12)NC(=O)[C@@H](Cc1ccccc1)NC(=O)[C@@H]1CCC(=O)N1)C(=O)N[C@@H](CC(C)C)C(=O)N[C@@H](CCCNC(=N)N)C(=O)N1CCC[C@H]1C(=O)NCC(N)=O | 57% | 18% | 23% | 13% |  | inhibition (INH) (Rattus norvegicus [9]): 11%
COc1ccc2c(c1)c(CC(=O)NCCCC[C@@H](NC(=O)[C@H](Cc1ccc(O)cc1)NC(=O)[C@H](CO)NC(=O)[C@@H](Cc1c[nH]c3ccccc13)NC(=O)[C@@H](Cc1ccccc1)NC(=O)[C@@H]1CCC(=O)N1)C(=O)N[C@@H](CC(C)C)C(=O)N[C@@H](CCCNC(=N)N)C(=O)N1CCC[C@H]1C(=O)NCC(N)=O)c(C)n2C(=O)c1ccc(Cl)cc1 | 7% | 0% | 0% | 0% |  | inhibition (INH) (Rattus norvegicus [9]): 0%
CC(C)C[C@H](NC(=O)[C@@H](Cc1ccccc1)NC(=O)[C@H](Cc1ccc(O)cc1)NC(=O)[C@H](CO)NC(=O)[C@@H](Cc1c[nH]c2ccccc12)NC(=O)[C@@H](Cc1ccccc1)NC(=O)[C@@H]1CCC(=O)N1)C(=O)N[C@@H](CCCNC(=N)N)C(=O)N1CCC[C@H]1C(=O)NCC(N)=O | 84% | 52% | 65% | 77% | 83% | inhibition (INH) (Rattus norvegicus [11]): 67%
CC(C)C[C@H](NC(=O)[C@@H](CCCCN)NC(=O)[C@H](Cc1ccc(O)cc1)NC(=O)[C@H](CO)NC(=O)[C@@H](Cc1c[nH]c2ccccc12)NC(=O)[C@@H](Cc1ccccc1)NC(=O)[C@@H]1CCC(=O)N1)C(=O)N[C@@H](CCCNC(=N)N)C(=O)N1CCC[C@H]1C(=O)NCC(N)=O ([pGlu][dF][dW]SY[dK]LRPG-NH2) | 36% | 38% | 37% | 18% | 0% | 
CC(C)C[C@H](NC(=O)[C@@H](CCCCNC(=O)[C@H](Cc1ccc(O)cc1)NC(=O)[C@H](CO)NC(=O)[C@@H](Cc1c[nH]c2ccccc12)NC(=O)[C@@H](Cc1ccccc1)NC(=O)[C@@H]1CCC(=O)N1)NC(=O)[C@H](Cc1ccc(O)cc1)NC(=O)[C@H](CO)NC(=O)[C@@H](Cc1c[nH]c2ccccc12)NC(=O)[C@@H](Cc1ccccc1)NC(=O)[C@@H]1CCC(=O)N1)C(=O)N[C@@H](CCCNC(=N)N)C(=O)N1CCC[C@H]1C(=O)NCC(N)=O | 62% | 47% | 43% | 41% | 73% | inhibition (INH) (Rattus norvegicus [11]): 50%
CC(C)C[C@H](NC(=O)[C@@H](CCCCNC(=O)c1ccccc1)NC(=O)[C@H](Cc1ccc(O)cc1)NC(=O)[C@H](CO)NC(=O)[C@@H](Cc1c[nH]c2ccccc12)NC(=O)[C@@H](Cc1ccccc1)NC(=O)[C@@H]1CCC(=O)N1)C(=O)N[C@@H](CCCNC(=N)N)C(=O)N1CCC[C@H]1C(=O)NCC(N)=O |  | 0% |  |  | 11% | inhibition (INH) (Rattus norvegicus [12]): 76%; inhibition (INH) (Rattus norvegicus [13]): 40%
